Like-named read-outs stand apart in the source and are kept apart here.
Tests used:
lung, HOP-62 [1] = assay: NCI-60 five-dose assay, HOP-62; format: cell-based; details: Homo sapiens, HOP-62, read-out: cytotoxicity GI50, lung, HOP-62
Method in brief: (§1)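 Run in the National Cancer Institute's NCI-60 human cancer cell panel. Test compounds were first screened in a one-dose assay at 10–5 M, reading growth percent relative to vehicle-treated control.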

colon, HCT-116 [2] = assay: NCI-60 five-dose assay, HCT-116; format: cell-based; details: Homo sapiens, HCT-116, read-out: cytotoxicity GI50, colon, HCT-116
Method in brief: as §1

melanoma, UACC-62 [3] = assay: NCI-60 five-dose assay, UACC-62; format: cell-based; details: Homo sapiens, UACC-62, read-out: cytotoxicity GI50, melanoma, UACC-62
Method in brief: as §1

ovarian, OVCAR-3 [4] = assay: NCI-60 five-dose assay, OVCAR-3; format: cell-based; details: Homo sapiens, OVCAR-3, read-out: cytotoxicity GI50, ovarian, OVCAR-3
Method in brief: as §1

renal, SN12C [5] = assay: NCI-60 five-dose assay, SN12C; format: cell-based; details: Homo sapiens, read-out: cytotoxicity GI50, renal, SN12C
Method in brief: as §1

prostate, DU-145 [6] = assay: NCI-60 five-dose assay, DU-145; format: cell-based; details: Homo sapiens, DU-145, read-out: cytotoxicity GI50, prostate, DU-145
Method in brief: as §1

breast, MCF7 [7] = assay: NCI-60 five-dose assay, MCF7; format: cell-based; details: Homo sapiens, MCF7, read-out: cytotoxicity GI50, breast, MCF7
Method in brief: as §1

recombinant Top1 [8] = molecular target: T1, recombinant Top1 (Homo sapiens, UniProt P11387); design: key to the marks not given beside the values; details: score based on the activity of 1 μM camptothecin; cited from earlier work
T1 sequence (P11387 1-765): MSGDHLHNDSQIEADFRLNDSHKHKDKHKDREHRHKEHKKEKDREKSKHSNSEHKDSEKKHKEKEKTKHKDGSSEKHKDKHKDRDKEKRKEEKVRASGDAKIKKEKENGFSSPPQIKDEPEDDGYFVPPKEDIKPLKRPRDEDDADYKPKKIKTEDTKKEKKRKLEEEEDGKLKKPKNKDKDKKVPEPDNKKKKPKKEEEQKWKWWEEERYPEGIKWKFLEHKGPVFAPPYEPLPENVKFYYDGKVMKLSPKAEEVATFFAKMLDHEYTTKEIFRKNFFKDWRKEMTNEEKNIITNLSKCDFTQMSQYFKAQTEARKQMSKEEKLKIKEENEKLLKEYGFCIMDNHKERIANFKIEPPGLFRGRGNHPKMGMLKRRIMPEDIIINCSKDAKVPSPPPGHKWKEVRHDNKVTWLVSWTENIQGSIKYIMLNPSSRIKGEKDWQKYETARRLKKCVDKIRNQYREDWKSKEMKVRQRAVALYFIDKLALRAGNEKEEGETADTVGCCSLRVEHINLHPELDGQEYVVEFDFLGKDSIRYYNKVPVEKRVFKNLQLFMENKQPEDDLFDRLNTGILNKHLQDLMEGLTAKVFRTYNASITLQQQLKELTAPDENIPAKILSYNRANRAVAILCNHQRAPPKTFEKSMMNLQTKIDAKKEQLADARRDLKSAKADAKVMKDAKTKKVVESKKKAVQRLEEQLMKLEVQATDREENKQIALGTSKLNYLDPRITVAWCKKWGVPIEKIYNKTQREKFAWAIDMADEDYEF

lung, HOP-62 [9] = details: read-out: cytotoxicity GI50, lung, HOP-62; five-dose assay; cited from earlier work
colon, HCT-116 [10] = details: read-out: cytotoxicity GI50, colon, HCT-116; five-dose assay; cited from earlier work
CNS, SF-539 = details: read-out: cytotoxicity GI50, CNS, SF-539; five-dose assay; cited from earlier work
melanoma, UACC-62 [11] = details: read-out: cytotoxicity GI50, melanoma, UACC-62; five-dose assay; cited from earlier work
ovarian, OVCAR-3 [12] = details: read-out: cytotoxicity GI50, ovarian, OVCAR-3; five-dose assay; cited from earlier work
renal, SN12C [13] = details: read-out: cytotoxicity GI50, renal, SN12C; five-dose assay; cited from earlier work
prostate, DU-145 [14] = details: read-out: cytotoxicity GI50, prostate, DU-145; five-dose assay; cited from earlier work
breast, MCF7 [15] = details: read-out: cytotoxicity GI50, breast, MCF7; five-dose assay; cited from earlier work
[16] = test system: panel of 60 different human cancer cell lines; details: mean graph midpoint, five-dose assay; cited from earlier work
recombinant Top1 [17] = molecular target: T1, recombinant Top1; assay: Top1-mediated DNA cleavage assay; format: biochemical; details: compound-induced DNA cleavage, score based on the activity of 1 μM camptothecin
∼60 cancer cell lines = assay: NCI-60 one-dose assay; format: cell-based; details: Homo sapiens, read-out: mean growth, %, 10 μM compound, one-dose assay, relative to vehicle-treated control
Method in brief: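 Single-dose screen at 10–5 M across the ~60 human cancer cell lines of the NCI-60 panel. Growth percent of treated cells was expressed relative to vehicle-treated controls and averaged over the panel.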

[18] = test system: panel of 60 different human cancer cell lines; assay: NCI-60 five-dose assay, mean graph midpoint; format: cell-based; details: mean graph midpoint of growth inhibition, five-dose assay 10^–8 to 10^–4 M

Row | SMILES | GI50 (lung, HOP-62 [1]) | GI50 (colon, HCT-116 [2]) | GI50 (melanoma, UACC-62 [3]) | GI50 (ovarian, OVCAR-3 [4]) | GI50 (renal, SN12C [5]) | GI50 (prostate, DU-145 [6]) | GI50 (breast, MCF7 [7]) | Top1 cleavage (recombinant Top1 [8]) | GI50 (lung, HOP-62 [9]) | GI50 (colon, HCT-116 [10]) | GI50 (CNS, SF-539) | GI50 (melanoma, UACC-62 [11]) | GI50 (ovarian, OVCAR-3 [12]) | GI50 (renal, SN12C [13]) | GI50 (prostate, DU-145 [14]) | GI50 (breast, MCF7 [15]) | MGM [16] | Top1 cleavage (recombinant Top1 [17]) | activity at 10 µM (∼60 cancer cell lines) | MGM [18]
1 | CC[C@@]1(O)C(=O)OCc2c1cc1n(c2=O)Cc2cc3ccccc3nc2-1 [Compound 1, camptothecin, reference compound] | 10 nM | 30 nM | 10 nM | 220 nM | 20 nM | 10 nM | 10 nM | – | – | – | – | – | – | – | – | – | – | – | – | –
2 | COc1cc2c3c(n(CCCN4CCOCC4)c(=O)c2cc1OC)-c1cc2c(cc1C3=O)OCO2 [Compound 4, 2,3-Dimethoxy-6-(3-morpholinopropyl)-5,6-dihydro-8,9-methylenedioxy-5,12-dioxoindeno[1,2-c]isoquinoline] | – | – | – | – | – | – | – | ++++ | 1780 nM | 1150 nM | 40 nM | 30 nM | 74100 nM | 813 nM | 155 nM | 370 nM | 4.64 ± 1.25 µM | – | – | –
3 | COc1cc2c3c(n(CCCn4ccnc4)c(=O)c2cc1OC)-c1cc2c(cc1C3=O)OCO2 [Compound 5, 6-(3-(1H-Imidazol-1-yl)propyl)-2,3-dimethoxy-5,6-dihydro-8,9-methylendioxy-5,12-dioxoindeno[1,2-c]isoquinoline] | – | – | – | – | – | – | – | ++++ | < 10 nM | < 10 nM | 37 nM | < 10 nM | 85 nM | < 10 nM | < 10 nM | – | 0.079 ± 0.023 µM | – | – | –
4 | O=C1c2ccccc2-c2c1c1ccc([N+](=O)[O-])cc1c(=O)n2C[C@H](O)[C@@H](O)[C@@H](O)[C@H](O)CO [Compound 69, (2′S,3′R,4′S,5′R)-5,6-Dihydro-6-(2′,3′,4′,5′,6′-pentahydroxyhexyl)-3-nitro-5,11-dioxo-11H-indeno[1,2-c]isoquinoline] | – | 3390 nM | – | – | – | – | – | – | – | – | – | – | – | – | – | – | – | ++++ | 51.5 to 73.2% | 7.94 µM

— paper PMC3983348 (Journal of Medicinal Chemistry, 2014)
